Here are results for eleven compounds from ChEMBL document CHEMBL2440016, “Targeting the human parasite Leishmania donovani: discovery of a new promising anti-infectious pharmacophore in 3-nitroimidazo[1,2-a]pyridine series” (Bioorg Med Chem, 2013).

The test system of data set [1] is HepG2. The data set can be described thus: (§1) Cytotoxicity against human HepG2 cells after 72 hrs by MTT assay. To be noted: hepg2, 72 h. It is filed as cell-based. In outline: (§2)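 Cells plated in RPMI with 10% FCS, L-glutamine and penicillin/streptomycin, 24 h at 37 °C, 6% CO2. Compound dilutions then added for 72 h. MTT 0.5 mg/mL in PBS for 2 h, formazan dissolved in DMSO, A570 with 630 nm reference. Viability taken as % of untreated control. Doxorubicin served as positive control. CC50 from the dose-response curve.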
(Formazan colour is commonly taken as a measure of viable cells.)

Data set [2] is described as follows: Cytotoxicity against mouse J774.1 cells after 72 hrs by MTT assay. Type of data set: cell-based. To be noted: for CC50: j774.1, 72 h; for CC50 at 72 h: J774.1 cells. In outline:
as §2

In data set [3] the test system is Leishmania donovani. Briefly: Antimicrobial activity against Leishmania donovani MHOM/IN/00/DEVI promastigotes after 72 hrs by MTT assay. Type of data set: functional, organism-based. In outline: (§3)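 Log-phase promastigotes in Schneider's medium with 20% FCS, 2 mM L-glutamine and penicillin/streptomycin, at 10⁶ parasites/mL. Compound dilutions run in duplicate, final DMSO <0.5%, 72 h at 27 °C. MTT 0.5 mg/mL for 6 h at 27 °C, formazan dissolved in DMSO, A570.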

Data set [4] can be described thus: as §1. Type of data set: cell-based. As to conditions: HepG2 cells. In outline: as §2
Data set [5] deals with Leishmania infantum. The data set can be described thus: Antimicrobial activity against Leishmania infantum MCAN/ES/98/LLM-877 promastigotes after 72 hrs by MTT assay. It is filed as functional, organism-based. As to conditions: MCAN/ES/98/LLM-877, 72 h. In outline:
as §3

Data set [6] can be described thus: Selectivity index, ratio of CC50 for human HepG2 cells to IC50 for Leishmania donovani MHOM/IN/00/DEVI. Type of data set: functional. In outline: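 SI = HepG2 CC50 / L. donovani IC50.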
Data set [7] is described as follows: Selectivity index, ratio of CC50 for mouse J774.1 cells to IC50 for Leishmania donovani MHOM/IN/00/DEVI. Type of data set: functional.
For data set [8], the system named is Plasmodium falciparum. Briefly: Antiplasmodial activity against Plasmodium falciparum K1 infected in human erythrocytes after 72 hrs by SYBR Green I fluorescence assay. It is filed as functional, organism-based. As to conditions: K1, 72 h. In outline:
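K1 strain, resistant to chloroquine, pyrimethamine and proguanil, grown in A+ human erythrocytes with RPMI 1640, HEPES, NaHCO3 and 10% A+ serum. Rings synchronized with 5% sorbitol. Compounds tested at 2% hematocrit and 1% parasitaemia, 72 h at 37 °C in 5% O2, 5% CO2, in triplicate. DNA read by SYBR Green I lysis, 15 min, ex 497/em 520 nm. IC50 from three independent experiments.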

Data set [9] relates to Leishmania donovani. The data set can be described thus: Antimicrobial activity against Leishmania donovani MHOM/IN/00/DEVI amastigotes infected in mouse J774.1 cells after 120 hrs by microscopic analysis. It is filed as functional, organism-based. As to conditions: J774.1, 120 h. In outline: (§4)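 J774A.1 macrophages seeded at 5x10⁴ cells/mL, 24 h at 37 °C, 6% CO2. L. donovani promastigotes acidified 24 h at 27 °C in Schneider 20% FCS pH 5.4, then used to infect at 10:1 for 24 h. Compounds added in duplicate, final DMSO <0.5%, 120 h at 37 °C. Cells methanol-fixed and Giemsa-stained, ≥200 cells counted for % infected. IC50 by non-linear regression, mean of three independent experiments.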

For data set [10], the system named is Leishmania donovani. Briefly: Antimicrobial activity against Leishmania donovani amastigotes. It is filed as functional, organism-based. In outline:
as §4

The test system of data set [11] is Leishmania donovani. Briefly: Antimicrobial activity against Leishmania donovani promastigotes. Type of data set: functional, organism-based. In outline: as §3
Data set [12] can be described thus: Selectivity ratio of IC50 for Plasmodium falciparum K1 to IC50 for Leishmania infantum MCAN/ES/98/LLM-877 promastigotes. Type of data set: functional.
Data set [13] is described as follows: Selectivity ratio of IC50 for Plasmodium falciparum K1 to IC50 for Leishmania donovani MHOM/IN/00/DEVI promastigotes. It is filed as functional.
Data set [14] in a line: Selectivity ratio of IC50 for Plasmodium falciparum K1 to IC50 for Leishmania donovani MHOM/IN/00/DEVI amastigotes. It is filed as functional.
Where [15] appears, read: Leishmania donovani, MHOM/IN/00/DEVI, 72 h, read-out: IC50.

Each structure is given as a SMILES string.

As for `O=[N+]([O-])c1c(CS(=O)(=O)c2ccccc2)nc2ccc(-c3cccc(C(F)(F)F)c3)cn12`, the cytotoxic concentration (CC50) entry in data set [1] and in data set [2] was “ND(Insoluble)” throughout. Also, the IC50 (as a rule, the concentration that inhibits the measured activity by half) in data set [3] was “ND(Insoluble)”.
With `COc1ccc(-c2ccc3nc(CS(=O)(=O)c4ccccc4)c([N+](=O)[O-])n3c2)cc1`, the CC50 result in data set [1] and in [2] was “ND(Insoluble)” in each case. For the same compound, in data set [3], the half-maximal inhibitory concentration (IC50) entry was “ND(Insoluble)”.
Regarding `O=[N+]([O-])c1c(CS(=O)(=O)c2ccccc2)nc2ccc(Br)cn12`, the CC50 (as a rule, the concentration at which the toxic effect on the cells reaches its halfway point) at 72 h in [4] was greater than 100 µM; in [2], 34.3 µM. Further, the IC50 in data set [5] was greater than 25 µM; in data set [8], 41.2 µM; in data set [9] it was greater than 25 µM; in [3] (setting [15]), 14 µM. Moreover, the “Ratio CC50/IC50” value is on record as greater than 7.1 in [6] and 2.5 in data set [7].
On to `COc1ccc(Sc2c([N+](=O)[O-])cc(C#N)cc2[N+](=O)[O-])cc1`, for which the half-maximal inhibitory concentration (IC50) in data set [10] was found to be 0.7 µM.
With `N=C(N)c1ccc(OCCCCCOc2ccc(C(=N)N)cc2)cc1` [PENTAMIDINE], the results for the “Ratio CC50/IC50” value in [6] and in data set [7] were 0.4 and 0.1, respectively. The same compound displayed a CC50 at 72 h in [2] of 1 µM. In [9], this compound gave an IC50 greater than 20 µM.
`C[C@@H]1[C@H](O)[C@@H](C)/C=C/C=C/C=C/C=C/C=C/C=C/C=C/[C@H](O[C@@H]2O[C@H](C)[C@@H](O)[C@H](N)[C@@H]2O)C[C@@H]2O[C@](O)(C[C@@H](O)C[C@@H](O)[C@H](O)CC[C@@H](O)C[C@@H](O)CC(=O)O[C@H]1C)C[C@H](O)[C@H]2C(=O)O` [AMPHOTERICIN B]: the concentration for half-maximal inhibition (IC50) in [5] was 0.04 µM; in [9] it was 0.07 µM. In data set [2], the 50% cytotoxic concentration (CC50) at 72 h turned out to be 3.1 µM.
`CSc1ccc(OCc2ncc([N+](=O)[O-])n2C)cc1` [FEXINIDAZOLE]: the half-inhibitory concentration (IC50) in data set [10] is 2.8 µM; in data set [11], 5.6 µM.
`O=C1C(O)=C([C@H]2CC[C@H](c3ccc(Cl)cc3)CC2)C(=O)c2ccccc21` [ATOVAQUONE] returned an IC50 in data set [8] of 0.0015 µM.
Consider `O=[N+]([O-])c1c(CS(=O)(=O)c2ccccc2)nc2ccc(-c3ccc4ccccc4c3)cn12`, for which the CC50 result in [1] and in data set [2] was “ND(Insoluble)” each time. The IC50 result in data set [3] is “ND(Insoluble)”.
For `CCCCCCCCCCCCCCCCOP(=O)([O-])OCC[N+](C)(C)C` [MILTEFOSINE], in [2], the midpoint of cytotoxicity, the CC50 at 72 h, lay at 94.6 µM. Also, in [9], the IC50 is 6.8 µM.
With `O=[N+]([O-])c1c(CS(=O)(=O)c2ccccc2)nc2c(Br)cc(Br)cn12`, the values for the CC50 at 72 h in data set [4] and in [2] were greater than 31 µM and greater than 25 µM, respectively. Besides, the half-maximal inhibitory concentration (IC50) in data set [5] came to 3.3 µM; in [8] it was 16 µM; in data set [9], 5.5 µM; in [3] (setting [15]) it was 1.8 µM. The Ratio IC50 worked out at 4.8 in data set [12], 8.9 in [13] and 3 in data set [14]. Besides, the “Ratio CC50/IC50” value in data set [6] is greater than 17.2; in [7] it was greater than 13.4.
